From ChEMBL document CHEMBL1153560, “In vitro activities of doripenem and six comparator drugs against 423 aerobic and anaerobic bacterial isolates from infected diabetic foot wounds” (2008)
In brackets after ≈: the same amount, converted by molar mass.

How the values were obtained:
Assay type in all cases: functional
[1] = system: Corynebacterium striatum; test: Antibacterial activity against Corynebacterium striatum isolated from patient with diabetic foot infection after 48 hrs by broth microdilution method
In short: (§1)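 Isolates were subcultured on Trypticase soy blood agar. Broth microdilution used cation-adjusted Mueller-Hinton broth with lysed horse blood, in-house trays of twofold drug dilutions stored at −70°C. Colonies from overnight growth gave a final inoculum of about 5 × 10^5 CFU/ml. Trays were read after 18 to 24 h at 37°C, up to 48 h for some strains.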

[2] = system: Staphylococcus epidermidis; test: Antibacterial activity against Staphylococcus epidermidis isolated from patient with diabetic foot infection after 18 to 24 hrs by broth microdilution method
In short: (§2)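 Isolates were subcultured on Trypticase soy blood agar and tested by broth microdilution in cation-adjusted Mueller-Hinton broth. In-house trays of twofold drug dilutions were stored at −70°C. Overnight colonies gave a final inoculum of about 5 × 10^5 CFU/ml. Plates were read after 18 to 24 h at 37°C.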

[3] = system: Staphylococcus aureus; test: Antibacterial activity against methicillin-resistant Staphylococcus aureus isolated from patient with diabetic foot infection after 18 to 24 hrs by broth microdilution method
In short: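 Isolates grown on Trypticase soy blood agar, then tested by broth microdilution in unsupplemented cation-adjusted Mueller-Hinton broth. In-house trays held serial twofold drug dilutions and were stored at −70°C. Overnight colonies were suspended to a final inoculum near 5 × 10^5 CFU/ml, and trays read after 18–24 h at 37°C. QC strains: S. aureus ATCC 29213, E. coli ATCC 25922.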

[4] = system: Streptococcus agalactiae; test: Antibacterial activity against Streptococcus agalactiae isolated from patient with diabetic foot infection assessed as percent resistant isolates after 18 to 24 hrs by broth microdilution method
In short: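 Streptococci subcultured on Trypticase soy blood agar and tested by broth microdilution in cation-adjusted Mueller-Hinton broth with lysed horse blood. In-house twofold dilution trays stored at −70°C. About 5 × 10^5 CFU/ml final inoculum from overnight colonies. Read after 18 to 24 h at 37°C.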

[5] = system: Staphylococcus haemolyticus; test: Antibacterial activity against Staphylococcus haemolyticus isolated from patient with diabetic foot infection assessed as percent resistant isolates after 18 to 24 hrs by broth microdilution method
[6] = system: Staphylococcus epidermidis; test: Antibacterial activity against Staphylococcus epidermidis isolated from patient with diabetic foot infection assessed as percent resistant isolates after 18 to 24 hrs by broth microdilution method
In short: (§3)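 Aerobes subcultured on Trypticase soy blood agar, then broth microdilution in cation-adjusted Mueller-Hinton broth. Trays prepared in-house with twofold dilutions and stored at −70°C. Overnight colonies suspended to about 5 × 10^5 CFU/ml final. Read after 18 to 24 h at 37°C. QC strains included S. aureus ATCC 29213 and E. coli ATCC 25922.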

[7] = system: Streptococcus pyogenes; test: Antibacterial activity against Streptococcus pyogenes isolated from patient with diabetic foot infection assessed as percent resistant isolates after 18 to 24 hrs by broth microdilution method
In short: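 Isolates subcultured on Trypticase soy blood agar. MICs by broth microdilution in cation-adjusted Mueller-Hinton broth with lysed horse blood, in in-house trays of serial twofold drug dilutions stored at −70°C. Colonies from overnight growth were suspended to a final inoculum of about 5 × 10^5 CFU/ml. Read after 18–24 h at 37°C.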

[8] = system: Corynebacterium xerosis; test: Antibacterial activity against Corynebacterium xerosis isolated from patient with diabetic foot infection after 48 hrs by broth microdilution method; in short: as §1
[9] = system: Corynebacterium amycolatum; test: Antibacterial activity against Corynebacterium amycolatum isolated from patient with diabetic foot infection after 48 hrs by broth microdilution method; in short: as §1
[10] = system: Corynebacterium striatum; test: Antibacterial activity against Corynebacterium striatum isolated from patient with diabetic foot infection assessed as percent resistant isolates after 48 hrs by broth microdilution method
In short: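 Isolates subcultured on Trypticase soy blood agar. Broth microdilution in cation-adjusted Mueller-Hinton broth with lysed horse blood, using in-house twofold dilution trays stored at −70°C. Inoculum from overnight colonies at about 5 × 10^5 CFU/ml final. Read after 18 to 24 h at 37°C, up to 48 h for some Corynebacterium strains.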

[11] = system: Klebsiella oxytoca; test: Antibacterial activity against Klebsiella oxytoca isolated from patient with diabetic foot infection assessed as percent resistant isolates after 18 to 24 hrs by broth microdilution method; in short: as §3
[12] = system: Escherichia coli; test: Antibacterial activity against Escherichia coli ATCC 25922 after 44 to 48 hrs by agar dilution method
[13] = system: Bacteroides fragilis; test: Antibacterial activity against Bacteroides fragilis ATCC 25285 after 44 to 48 hrs by agar dilution method
In short: (§4)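 CLSI M11-A7 agar dilution: serial twofold drug dilutions made on the test day and added to molten agar. Spots of 10^5 CFU were applied by replicator, with drug-free control plates inoculated before and after each set. Incubation was 44 to 48 h at 37°C in an anaerobic chamber. MIC was the lowest concentration giving no growth or a marked change in growth versus controls.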

[14] = system: Klebsiella aerogenes; test: Antibacterial activity against Enterobacter aerogenes isolated from patient with diabetic foot infection after 18 to 24 hrs by broth microdilution method; in short: as §2
[15] = system: Enterococcus faecalis; test: Antibacterial activity against Enterococcus faecalis after 44 to 48 hrs by agar dilution method
[16] = system: Klebsiella pneumoniae; test: Antibacterial activity against Klebsiella pneumoniae isolated from patient with diabetic foot infection after 18 to 24 hrs by broth microdilution method; in short: as §2
[17] = system: Klebsiella oxytoca; test: Antibacterial activity against Klebsiella oxytoca isolated from patient with diabetic foot infection after 18 to 24 hrs by broth microdilution method; in short: as §2
[18] = system: Staphylococcus aureus; test: Antibacterial activity against Staphylococcus aureus ATCC 29213 after 44 to 48 hrs by agar dilution method
[19] = system: Klebsiella pneumoniae; test: Antibacterial activity against Klebsiella pneumoniae isolated from patient with diabetic foot infection assessed as percent resistant isolates after 18 to 24 hrs by broth microdilution method; in short: as §3
[20] = system: Clostridioides difficile; test: Antibacterial activity against Clostridium difficile ATCC 700057 after 44 to 48 hrs by agar dilution method; in short: as §4
[21] = system: Corynebacterium; test: Antibacterial activity against multi drug-resistant Corynebacterium assessed as percent of susceptible isolates at =< 4 ug/ml by NCCLS M7-A6 method

SMILES	MIC50 [1]	MIC90 [1]	MIC50 [2]	MIC90 [2]	MIC50 [3]	MIC90 [3]	Activity [4]	Activity [5]	Activity [6]	Activity [7]	MIC50 [8]	MIC90 [8]	MIC50 [9]	MIC90 [9]	also measured
CCC[C@@H]1C[C@@H](C(=O)N[C@@H]([C@H]2O[C@H](SC)[C@H](O)[C@@H](O)[C@H]2O)[C@H](C)Cl)N(C)C1 [CLINDAMYCIN]	2 µg/mL (≈ 4.71 µM)	> 64 µg/mL	0.25 µg/mL (≈ 0.588 µM)	> 64 µg/mL	0.125 µg/mL (≈ 0.294 µM)	> 64 µg/mL	33%	13%	33%	13%	2 µg/mL (≈ 4.71 µM)	> 64 µg/mL	> 64 µg/mL	> 64 µg/mL	Activity [10]: 78%
C[C@@H](O)[C@H]1C(=O)N2C(C(=O)O)=C(S[C@@H]3CN[C@H](CNS(N)(=O)=O)C3)[C@H](C)[C@H]12 [DORIPENEM]	0.125 µg/mL (≈ 0.297 µM)	0.25 µg/mL (≈ 0.595 µM)	0.25 µg/mL (≈ 0.595 µM)	2 µg/mL (≈ 4.76 µM)	0.5 µg/mL (≈ 1.19 µM)	8 µg/mL (≈ 19 µM)	0%	73%	67%	0%	0.125 µg/mL (≈ 0.297 µM)	0.25 µg/mL (≈ 0.595 µM)	1 µg/mL (≈ 2.38 µM)	8 µg/mL (≈ 19 µM)	Activity [11]: 0%; MIC [12]: ≤ 0.015 µg/mL; MIC [13]: 0.125 µg/mL (≈ 0.297 µM); MIC50 [14]: 0.06 µg/mL (≈ 0.143 µM); MIC90 [14]: 0.25 µg/mL (≈ 0.595 µM); MIC [15]: 2 µg/mL (≈ 4.76 µM); MIC50 [16]: 0.06 µg/mL (≈ 0.143 µM); MIC90 [16]: 0.125 µg/mL (≈ 0.297 µM); MIC50 [17]: 0.06 µg/mL (≈ 0.143 µM); MIC90 [17]: 0.125 µg/mL (≈ 0.297 µM); MIC [18]: 0.03 µg/mL (≈ 0.0713 µM); Activity [19]: 0%; MIC [20]: 2 µg/mL (≈ 4.76 µM); Activity [21]: 40%
